Measurements gathered from unrelated publications.
MMP2: 72 kDa type IV collagenase (MMP2, Homo sapiens, UniProt P08253)
UCHL1: Ubiquitin carboxyl-terminal hydrolase isozyme L1 (UCHL1, Homo sapiens, UniProt P09936)

O=C(Nc1cccnn1)N1CCN([C@@H]2CCOc3cc(C(F)(F)F)ccc32)CC1  inhibition (MMP2; cell-free assay; 20 µM): 20%
Nc1c(S(=O)(=O)O)cc(Nc2ccc(Nc3nc(Cl)nc(Nc4cccc(S(=O)(=O)O)c4)n3)c(S(=O)(=O)O)c2)c2c1C(=O)c1ccccc1C2=O  inhibition (Histone-lysine N-methyltransferase SETD7 (SETD7, Homo sapiens, UniProt Q8WTS6); cell-free assay; 10 µM): 93%
CCOC(=O)c1ccc(OC(=O)CCCCCNC(=N)N)cc1  inhibition (MMP2; enzyme activity, inhibitor; 10 µM): 26%
COc1cc(Nc2ncc(F)c(Nc3ccc4c(n3)NC(=O)C(C)(C)O4)n2)cc(OC)c1OC  inhibition (Epithelial discoidin domain-containing receptor 1 (DDR1, Homo sapiens, UniProt Q08345); binding, competition with immobilised ligand; 10 µM): 100%
Cc1ncc(C)n2nc(/C=C/c3nc(N4CCCC4)cc(N4CCOCC4)n3)nc12  inhibition (MMP2; enzyme activity, inhibitor; 10 µM): 3%
C#Cc1n[nH]c2c(-c3cn([C@@H](C)c4ccccn4)c(=O)[nH]c3=O)cc(F)cc12  inhibition (Casein kinase I isoform gamma-1 (CSNK1G1, Homo sapiens, UniProt Q9HCP0); enzyme activity, inhibitor; 0.1 µM): 2.6%
CCN(CC)CCCC[C@H](NC(=O)[C@H](CC(C)C)NC(=O)[C@H](C)NC(=O)[C@H](Cc1ccccc1)NC(=O)c1ccc(C(C)(C)C)cc1)C(=O)N[C@@H](CO)C(=O)OC  inhibition (Galanin receptor type 2 (GALR2, Homo sapiens, UniProt O43603); ligand displacement, radioligand; 10 µM): -21%
C[C@H](C(=O)N[C@H]1COc2ccccc2[C@@H]1S(C)(=O)=O)c1ccc(F)cc1  inhibition (Coagulation factor X (F10, Homo sapiens, UniProt P00742); enzyme activity, inhibitor; 10 µM): -3%
CN(C)C(=O)COC(=O)Cc1ccc(OC(=O)c2ccc(NC(=N)N)cc2)cc1  inhibition (UCHL1; enzyme activity, inhibitor; 10 µM): 7%
Cn1cc(-c2cc(F)cc(N3CCn4c(cc5c4CCCC5)C3=O)c2CO)cc(Nc2ccc(N3CCN(C4COC4)CC3)cn2)c1=O  inhibition (G protein-coupled receptor kinase 5 (GRK5, Homo sapiens, UniProt P34947); enzyme activity, inhibitor; 0.1 µM): 4%
COc1ccc(S(=O)(=O)N(CC(=O)NO)CC(C)C)cc1  inhibition (MMP2; enzyme activity, inhibitor; 10 nM): 24%
Cn1cc(-c2cccc(N3CCc4c(sc5c4CC(C)(C)C5)C3=O)c2CO)cc(Nc2ccncn2)c1=O  inhibition (G protein-coupled receptor kinase 6 (GRK6, Homo sapiens, UniProt P43250); enzyme activity, inhibitor; 1 µM): -1%
CC(C)C[C@H](NC(=O)[C@H](Cc1ccccc1)NC(=O)c1cnccn1)B(O)O  inhibition (Lysosomal protective protein (CTSA, Homo sapiens, UniProt P10619); cell-free assay, inhibitor; 33 µM): 32.4%
N=C(N)c1ccc2cc(OC(=O)c3ccc(N=C(N)N)cc3)ccc2c1  inhibition (UCHL1; enzyme activity, inhibitor; 10 µM): 0%
